According to ChEMBL document CHEMBL3297699, “Synthesis of novel fluoro analogues of MKC442 as microbicides” (J Med Chem, 2014):

How the values were obtained:
[1] = tested on: Human immunodeficiency virus 1; experiment: Antiviral activity against HIV1 CRF02 infected in human dendritic cells assessed as inhibition of p24 in supernatants; details: Human immunodeficiency virus 1, CRF02, dendritic cells
[2] = tested on: Human immunodeficiency virus 1; experiment: Antiviral activity against HIV1 MP411 infected in human dendritic cells assessed as inhibition of p24 in supernatants; details: Human immunodeficiency virus 1, MP411, dendritic cells
[3] = tested on: Human immunodeficiency virus 1; experiment: Antiviral activity against […] HIV1 harboring 103N, 181C mutant infected in human MT4 cells assessed as inhibition of virus-induced cytopathogenicity after 4 days by MTT assay; format: functional, organism-based; details: Human immunodeficiency virus 1, MT4, 96 h
In short: (§1)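 MT-4 cells grown at 37 °C, 5% CO2 in RPMI-1640 with 10% FCS, penicillin and streptomycin. Compounds taken up in DMSO at […] (stock), then diluted in medium. 1 × 10^4 cells per well with serial compound dilutions, then HIV-1 inoculum sized to give complete cytopathogenicity by day 4. Viability read by MTT. […] Mean of three independent determinations.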

[4] = tested on: Human immunodeficiency virus 1; experiment: Antiviral activity against saquinavir-resistant HIV1 infected in human MT4 cells assessed as inhibition of virus-induced cytopathogenicity after 4 days by MTT assay; format: functional, organism-based; details: Human immunodeficiency virus 1, MT4, 96 h
In short: as §1

[5] = tested on: Human immunodeficiency virus 1; experiment: Antiviral activity against […] HIV1 harboring Y181C mutant infected in human MT4 cells assessed as inhibition of virus-induced cytopathogenicity after 4 days by MTT assay; format: functional, organism-based; details: Human immunodeficiency virus 1, MT4, 96 h
In short: as §1

[6] = tested on: Human immunodeficiency virus 1; experiment: Antiviral activity against HIV1 MP634 infected in human dendritic cells assessed as inhibition of p24 in supernatants; details: Human immunodeficiency virus 1, MP634, dendritic cells
[7] = tested on: Human immunodeficiency virus 1; experiment: Antiviral activity against HIV1 MP1033 infected in human dendritic cells assessed as inhibition of p24; details: Human immunodeficiency virus 1, MP1033, dendritic cells
[8] = Cytotoxicity against human MT4 cells after 40 days by MTT assay; format: cell-based
In short: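 Mock-infected MT-4 cells at 1 × 10^5 cells/mL, 37 °C, with various compound concentrations for 40 days. One-tenth of the culture is moved every 3−4 days into fresh drug-containing medium at low density to keep growth exponential. Viability is read by MTT at each passage. The value is the maximum concentration still allowing exponential proliferation, as the mean of three determinations.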

[9] = Cytotoxicity against human MT4 cells after 96 hrs by MTT assay; format: cell-based
In short: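 Serial compound dilutions (from DMSO stocks at […]) are added, then cells are held 96 h at 37 °C in humidified 5% CO2. Viability is read by MTT. The value is the concentration reducing proliferation by 50%, as the mean of three independent determinations, run in parallel with the antiviral assays.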

[10] = tested on: Human immunodeficiency virus 1; experiment: Antiviral activity against HIV1 infected in human MT4 cells assessed as lowest compound concentration required to irreversibly knock out vial multiplication treated 4 hrs after infection measured after 40 days by MTT assay; format: functional
In short: (§2)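 HIV-1-infected MT-4 cells at high MOI (5−10 CCID50/cell) in 40-day assays. Compound is given continuously (chronic), for only the first 4 h after infection, or for 4 h immediately before infection. Cells are resuspended at 10^5 cells/mL every 4 days. The value is the lowest concentration that irreversibly knocks out HIV-1 multiplication, as the mean of three independent determinations.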

[11] = tested on: Human immunodeficiency virus 1; experiment: Antiviral activity against zidovudine-resistant HIV1 harboring RT 67N, 70R, 215F, 219Q mutant infected in human MT4 cells assessed as inhibition of virus-induced cytopathogenicity after 4 days by MTT assay; format: functional, organism-based; details: Human immunodeficiency virus 1, MT4, 96 h
In short: as §1

[12] = tested on: Human immunodeficiency virus 1; experiment: Antiviral activity against 6-[(3,5-Dimethylphenyl)fluoromethyl]-5-ethyl-1-{[[4-(3-hydroxyprop-1-ynyl)benzyl]oxy]methyl}pyrimidine-2,4(1H,3H)-dione-resistant HIV1 harboring RT 106I, 181C mutant infected in human MT4 cells assessed as inhibition of virus-induced cytopathogenicity after 4 days by MTT assay; format: functional, organism-based; details: Human immunodeficiency virus 1, MT4
In short: as §1

[13] = tested on: Human immunodeficiency virus 1; experiment: Antiviral activity against NRTI-resistant HIV1 MP1315 infected in human dendritic cells assessed as inhibition of p24 in supernatants; details: Human immunodeficiency virus 1, MP1315, dendritic cells
[14] = tested on: Human immunodeficiency virus 1; experiment: Antiviral activity against MC1220-resistant HIV1 harboring RT 100I, 179D, 181C mutant infected in human MT4 cells assessed as inhibition of virus-induced cytopathogenicity after 4 days by MTT assay; format: functional, organism-based; details: Human immunodeficiency virus 1, MT4, 96 h
In short: as §1

[15] = tested on: Human immunodeficiency virus 1; experiment: Antiviral activity against HIV1 infected in human MT4 cells assessed as lowest compound concentration required to irreversibly knock out vial multiplication treated by chronic treatment measured after 40 days by MTT assay; format: functional
In short: as §2

[16] = tested on: Human immunodeficiency virus 1; experiment: Antiviral activity against efavirenz-resistant HIV1 harboring RT 100I, 103R, 179D, 225H mutant infected in human MT4 cells assessed as inhibition of virus-induced cytopathogenicity after 4 days by MTT assay; format: functional, organism-based; details: Human immunodeficiency virus 1, MT4
In short: as §1

[17] = tested on: Human immunodeficiency virus 1; experiment: Antiviral activity against wild type HIV1 3B infected in human MT4 cells assessed as inhibition of virus-induced cytopathogenicity after 4 days by MTT assay; format: functional, organism-based; details: Human immunodeficiency virus 1, 3B, MT4, 96 h
In short: as §1

[18] = tested on: Human immunodeficiency virus 1; experiment: Antiviral activity against TMC125-resistant HIV1 harboring RT 109M, 138K, 190E mutant infected in human MT4 cells assessed as inhibition of virus-induced cytopathogenicity after 4 days by MTT assay; format: functional, organism-based; details: Human immunodeficiency virus 1, MT4, 96 h
In short: as §1

[19] = tested on: Human immunodeficiency virus 1; experiment: Antiviral activity against MDR-resistant HIV1 harboring 41L, 74V, 106A, 215Y mutant infected in human MT4 cells assessed as inhibition of virus-induced cytopathogenicity after 4 days by MTT assay; format: functional, organism-based; details: Human immunodeficiency virus 1, MT4, 96 h
In short: as §1

[20] = tested on: Human immunodeficiency virus 1; experiment: Antiviral activity against HIV1 infected in human MT4 cells assessed as lowest compound concentration required to irreversibly knock out vial multiplication treated 4 hrs before infection measured after 40 days by MTT assay; format: functional
In short: as §2

[21] = tested on: Human immunodeficiency virus 1; experiment: Antiviral activity against HIV1 MP1308 infected in human dendritic cells assessed as inhibition of p24; details: Human immunodeficiency virus 1, MP1308, dendritic cells
[22] = tested on: Human immunodeficiency virus 1; experiment: Antiviral activity against HIV1 CRF01 infected in human dendritic cells assessed as inhibition of p24 in supernatants; details: Human immunodeficiency virus 1, CRF01, dendritic cells
[23] = tested on: Human immunodeficiency virus 1; experiment: Antiviral activity against TMC120-resistant HIV1 harboring RT 100I, 138G mutant infected in human MT4 cells assessed as inhibition of virus-induced cytopathogenicity after 4 days by MTT assay; format: functional, organism-based; details: Human immunodeficiency virus 1, MT4, 96 h
In short: as §1

Compound: Cc1cc(C)c(Nc2ccnc(Nc3ccc(C#N)cc3)n2)c(C)c1 [DAPIVIRINE]
- EC99 [1]: 0.01 µM
- EC99 [2]: 0.01 µM
- EC50 [3]: 50 nM
- EC50 [4]: 3 nM
- EC50 [5]: 40 nM
- EC99 [6]: 0.01 µM
- EC99 [7]: 0.01 µM
- MNTC at 960 h [8]: 300 nM
- CC50 at 96 h [9]: 2000 nM
- Activity [10]: >20 µM
- EC50 [11]: 1 nM
- EC50 [12]: 100 nM
- EC99 [13]: 0.0001 µM
- EC50 [14]: 100 nM
- Activity [15]: 0.1 µM
- EC50 [16]: 200 nM
- EC50 [17]: 3 nM
- EC50 [18]: > 20000 nM
- EC50 [19]: 2 nM
- Activity [20]: >20 µM
- EC99 [21]: 0.01 µM
- EC99 [22]: 0.01 µM
- EC50 [23]: > 20000 nM

Compound: C=CCOCn1c(C(F)c2cc(C)cc(C)c2)c(CC)c(=O)[nH]c1=O (configuration not stated)
- EC50 [3]: 1600 nM
- EC50 [4]: 4200 nM
- EC50 [5]: 200 nM
- CC50 at 96 h [9]: 64000 nM
- EC50 [11]: 50 nM
- EC50 [16]: 2000 nM
- EC50 [17]: 4 nM

Compound: CC(C)(C)NC(=O)[C@@H]1C[C@@H]2CCCC[C@@H]2CN1C[C@@H](O)[C@H](Cc1ccccc1)NC(=O)[C@H](CC(N)=O)NC(=O)c1ccc2ccccc2n1
- EC50 [3]: 10 nM
- EC50 [4]: 90 nM
- EC50 [5]: 20 nM
- CC50 at 96 h [9]: 15000 nM
- EC50 [11]: 10 nM
- EC50 [12]: 20 nM
- EC50 [14]: 10 nM
- EC50 [16]: 10 nM
- EC50 [17]: 20 nM
- EC50 [18]: 10 nM
- EC50 [19]: 20 nM
- EC50 [23]: 20 nM

Compound: Cc1ccnc2c1NC(=O)c1cccnc1N2C1CC1 [NEVIRAPINE]
- EC50 [3]: > 10000 nM
- EC50 [5]: > 10000 nM
- CC50 at 96 h [9]: > 100000 nM
- EC50 [11]: 60 nM
- EC50 [12]: > 20000 nM
- EC50 [14]: 4000 nM
- EC50 [16]: > 10000 nM
- EC50 [18]: > 20000 nM
- EC50 [19]: 3000 nM
- EC50 [23]: 1000 nM

Compound: C=C(C)COCn1c(C(F)c2cc(C)cc(C)c2)c(CC)c(=O)[nH]c1=O (configuration not stated)
- EC50 [3]: 7000 nM
- EC50 [4]: 3800 nM
- EC50 [5]: 400 nM
- CC50 at 96 h [9]: 40000 nM
- EC50 [11]: 70 nM
- EC50 [16]: 4000 nM
- EC50 [17]: 8 nM
- EC50 [19]: 3400 nM

Compound: CCOCn1c(Cc2ccccc2)c(C(C)C)c(=O)[nH]c1=O [EMIVIRINE]
- EC50 [3]: > 100000 nM
- EC50 [4]: 60 nM
- EC50 [5]: > 10000 nM
- CC50 at 96 h [9]: > 100000 nM
- EC50 [11]: 80 nM
- EC50 [16]: 100000 nM
- EC50 [19]: 1500 nM

Compound: Cc1cn([C@H]2C[C@H](N=[N+]=[N-])[C@@H](CO)O2)c(=O)[nH]c1=O [ZIDOVUDINE]
- EC50 [3]: 10 nM
- EC50 [5]: 20 nM
- EC50 [11]: 200 nM
- EC50 [12]: 10 nM
- EC50 [14]: 9 nM
- EC50 [16]: 10 nM
- EC50 [17]: 10 nM
- EC50 [18]: 8 nM
- EC50 [19]: 200 nM
- EC50 [23]: 10 nM
